The experiment relates to HL-60. In words: Antiproliferative activity against human HL60 cells after 72 hrs. The experiment is classed as functional. As to conditions: HL-60, 72 h. Put shortly: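 HL-60 cells grown in RPMI-1640 with 10% heat-inactivated FBS, penicillin, streptomycin and L-glutamine. Cells seeded at 1 × 10⁵ cells/mL and exposed to a range of compound concentrations for 72 h. Total cells (trypan blue positive and negative) counted by haemocytometer. Treated/untreated cell-number ratio used to calculate GI50.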

For orientation: GI50 means the concentration that inhibits growth by half.

As to `C=C(CCCC)C(=O)c1ccc(OC(C)C(=O)O)c(C)c1C` (stereo not drawn), halving of growth (GI50) required 12.1 µM.

Compound `C=C(CCC)C(=O)c1ccc(OCC(=O)OC)c(C)c1C` showed a GI50 of 8.6 µM.

In turn, `C=C(CCCC)C(=O)c1ccc(OC(C)C(=O)OC)c(C)c1C` (stereo not drawn) yielded a GI50 of 5.2 µM.

With `C=C(CC)C(=O)c1ccc(OC(C)C(=O)OC)c(C)c1C` (stereo not drawn), the GI50 worked out at 4.6 µM.

Consider `C=C(CC)C(=O)c1ccc(OC(C)C(=O)O)cc1Cl` (stereo not drawn), for which the 50% growth inhibitory concentration (GI50) is more than 60 µM.

In turn, `C=C(CCC)C(=O)c1ccc(OCC(=O)O)c(C)c1C` had a concentration for 50% growth inhibition (GI50) of 19.3 µM.

Take `C=C(CC)C(=O)c1ccc(OC(C)C(=O)O)cc1Br` (stereo not drawn): the GI50 was more than 60 µM.

Take `C=C(CC)C(=O)c1ccc(OCC(=O)O)c(Cl)c1Cl` [ETHACRYNIC ACID]: it took 44.2 µM to inhibit growth by half (GI50).

As to `C=C(C)C(=O)c1ccc(OC(C)C(=O)O)cc1Cl` (stereo not drawn), the GI50 is more than 60 µM.

Compound `C=C(CC)C(=O)c1ccc(OCC(=O)O)cc1Cl` returned a concentration for 50% growth inhibition (GI50) of more than 60 µM.

`C=C(C)C(=O)c1ccc(OCC(=O)O)cc1Cl` had a GI50 of more than 60 µM.

As for `C=C(CC)C(=O)c1ccc(OCC(=O)O)cc1C`, the GI50 is more than 60 µM.

Compound `C=C(CCCC)C(=O)c1ccc(OCC(=O)OC)c(C)c1C` yielded a GI50 of 8.6 µM.

`C=C(CC)C(=O)c1ccc(OC(C)C(=O)O)cc1C` (stereo not drawn) showed a 50% growth inhibitory concentration (GI50) of more than 60 µM.

As for `C=C(C)C(=O)c1ccc(OC(C)C(=O)O)cc1C` (stereo not drawn), the GI50 is more than 60 µM.

The compound `C=C(C)C(=O)c1ccc(OC(C)C(=O)OC)c(C)c1C` (stereo not drawn) returned a GI50 of 6 µM.

As for `C=C(CC)C(=O)c1ccc(OCC(=O)OC)c(Cl)c1Cl`, the GI50 came to 3.9 µM.

In turn, `C=C(CC)C(=O)c1ccc(OCC(=O)O)cc1Br` registered a GI50 of more than 60 µM.

Compound `C=C(C)C(=O)c1ccc(OCC(=O)O)cc1C` displayed a GI50 of more than 60 µM.

Consider `C=C(CCCC)C(=O)c1ccc(OCC(=O)O)c(C)c1C`, for which growth was halved (GI50) at 14.4 µM.

In the case of `C=C(CCC)C(=O)c1ccc(OC(C)C(=O)O)c(C)c1C` (stereo not drawn), growth was halved (GI50) at 11.2 µM.

On to `C=C(CCC)C(=O)c1ccc(OC(C)C(=O)OC)c(C)c1C` (stereo not drawn), for which the GI50 turned out to be 5.6 µM.

On to `C=C(C)C(=O)c1ccc(OC(C)C(=O)O)cc1Br` (stereo not drawn), for which the GI50 was more than 60 µM.
